Measurements from ChEMBL document CHEMBL5303300, “EUbOPEN Chemogenomics Library - Multiplex” (2023).
Values joined by “and” are separate entries in the source; they are usually repeats but may differ in a detail not shown here. Equal values may be shown once.

System: Fibroblast
Assay: Multiplex assay against human fibroblast
Format: toxicity, cell-based
Settings: number of replicates 2
How it was run: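 On a CQ1 microscope at 37°C and 5% CO2, live cells were imaged after compound addition. They had been stained at seeding with Hoechst33342, BioTracker Green Microtubule Cytoskeleton Dye, MitoTracker Red and Annexin V Alexa Fluor 680. CellPathfinder machine-learning gating assigned cells to Hoechst high-intensity objects or normal cells, normal cells to healthy, pyknosed or fragmented nuclei, and pyknosed cells to mitotic or apoptotic. Tubulin, mitochondrial-mass and membrane-permeability phenotypes are per cents of healthy-nucleus cells.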

[1] = 12 h, 1 µM, compound concentration 1 uM
[2] = 12 h, 10 µM, compound concentration 10 uM
[3] = 24 h, 1 µM, compound concentration 1 uM
[4] = 24 h, 10 µM, compound concentration 10 uM
[5] = 48 h, 1 µM, compound concentration 1 uM
[6] = 48 h, 10 µM, compound concentration 10 uM

SMILES: CCN1CCN(Cc2ccc(C(=O)Nc3ccc(C)c(Oc4ccc5c(c4)CC(=O)N5)c3)cc2C(F)(F)F)CC1.Cl.Cl
- Population Apoptotic (%) [1]: 32% and 37%
- Population Fragmented Nuclei (%) [1]: 14% and 13%
- Population Healthy Nuclei (%) [1]: 59% and 62%
- Population Hoechst High Intensity Objects (%) [1]: 0%
- Population Membrane Permeable-Phenotype (%) [1]: 2% and 6%
- Population Mitochondria Different-Phenotype (%) [1]: 2% and 1%
- Population Mitotic Cells (%) [1]: 67% and 62%
- Population Normal (%) [1]: 100% and 99%
- Population Pyknosed Nuclei (%) [1]: 25% and 23%
- Population Tubulin-Different-Phenotype (%) [1]: 27%
- Total Cell Count [1]: 230 and 264
- Population Apoptotic (%) [2]: 47% and 35%
- Population Fragmented Nuclei (%) [2]: 22% and 13%
- Population Healthy Nuclei (%) [2]: 58% and 61%
- Population Hoechst High Intensity Objects (%) [2]: 0%
- Population Membrane Permeable-Phenotype (%) [2]: 8%
- Population Mitochondria Different-Phenotype (%) [2]: 11% and 14%
- Population Mitotic Cells (%) [2]: 52% and 64%
- Population Normal (%) [2]: 99% and 100%
- Population Pyknosed Nuclei (%) [2]: 18% and 25%
- Population Tubulin-Different-Phenotype (%) [2]: 78% and 73%
- Total Cell Count [2]: 298 and 282
- Population Apoptotic (%) [3]: 47% and 46%
- Population Fragmented Nuclei (%) [3]: 21% and 16%
- Population Healthy Nuclei (%) [3]: 61% and 59%
- Population Hoechst High Intensity Objects (%) [3]: 0%
- Population Membrane Permeable-Phenotype (%) [3]: 3% and 1%
- Population Mitochondria Different-Phenotype (%) [3]: 2% and 4%
- Population Mitotic Cells (%) [3]: 52% and 53%
- Population Normal (%) [3]: 99% and 100%
- Population Pyknosed Nuclei (%) [3]: 17% and 23%
- Population Tubulin-Different-Phenotype (%) [3]: 28% and 20%
- Total Cell Count [3]: 278 and 269
- Population Apoptotic (%) [4]: 59% and 68%
- Population Fragmented Nuclei (%) [4]: 15% and 7%
- Population Healthy Nuclei (%) [4]: 57% and 51%
- Population Hoechst High Intensity Objects (%) [4]: 0% and 1%
- Population Membrane Permeable-Phenotype (%) [4]: 8% and 5%
- Population Mitochondria Different-Phenotype (%) [4]: 27% and 45%
- Population Mitotic Cells (%) [4]: 40% and 31%
- Population Normal (%) [4]: 99% and 98%
- Population Pyknosed Nuclei (%) [4]: 26% and 40%
- Population Tubulin-Different-Phenotype (%) [4]: 89% and 78%
- Total Cell Count [4]: 258 and 216
- Population Apoptotic (%) [5]: 88% and 73%
- Population Fragmented Nuclei (%) [5]: 23% and 20%
- Population Healthy Nuclei (%) [5]: 67% and 61%
- Population Hoechst High Intensity Objects (%) [5]: 0%
- Population Membrane Permeable-Phenotype (%) [5]: 4% and 6%
- Population Mitochondria Different-Phenotype (%) [5]: 4% and 5%
- Population Mitotic Cells (%) [5]: 12% and 26%
- Population Normal (%) [5]: 100% and 99%
- Population Pyknosed Nuclei (%) [5]: 8% and 18%
- Population Tubulin-Different-Phenotype (%) [5]: 28% and 27%
- Total Cell Count [5]: 282 and 246
- Population Apoptotic (%) [6]: 89% and 92%
- Population Fragmented Nuclei (%) [6]: 9% and 18%
- Population Healthy Nuclei (%) [6]: 44% and 41%
- Population Hoechst High Intensity Objects (%) [6]: 1% and 2%
- Population Membrane Permeable-Phenotype (%) [6]: 13% and 12%
- Population Mitochondria Different-Phenotype (%) [6]: 48% and 61%
- Population Mitotic Cells (%) [6]: 10% and 7%
- Population Normal (%) [6]: 98% and 97%
- Population Pyknosed Nuclei (%) [6]: 46% and 39%
- Population Tubulin-Different-Phenotype (%) [6]: 78% and 93%
- Total Cell Count [6]: 190 and 197

SMILES: CCCNc1ccc2ncc(-c3ccncc3)n2n1
- Population Apoptotic (%) [1]: 30% and 34%
- Population Fragmented Nuclei (%) [1]: 4% and 14%
- Population Healthy Nuclei (%) [1]: 65% and 63%
- Population Hoechst High Intensity Objects (%) [1]: 0%
- Population Membrane Permeable-Phenotype (%) [1]: 14% and 6%
- Population Mitochondria Different-Phenotype (%) [1]: 0%
- Population Mitotic Cells (%) [1]: 69% and 65%
- Population Normal (%) [1]: 100%
- Population Pyknosed Nuclei (%) [1]: 29% and 21%
- Population Tubulin-Different-Phenotype (%) [1]: 18% and 9%
- Total Cell Count [1]: 144 and 202
- Population Apoptotic (%) [2]: 51% and 53%
- Population Fragmented Nuclei (%) [2]: 12% and 10%
- Population Healthy Nuclei (%) [2]: 70% and 75%
- Population Hoechst High Intensity Objects (%) [2]: 0%
- Population Membrane Permeable-Phenotype (%) [2]: 4% and 3%
- Population Mitochondria Different-Phenotype (%) [2]: 5% and 1%
- Population Mitotic Cells (%) [2]: 48% and 46%
- Population Normal (%) [2]: 100%
- Population Pyknosed Nuclei (%) [2]: 17% and 13%
- Population Tubulin-Different-Phenotype (%) [2]: 27% and 17%
- Total Cell Count [2]: 157 and 204
- Population Apoptotic (%) [3]: 38% and 42%
- Population Fragmented Nuclei (%) [3]: 9% and 14%
- Population Healthy Nuclei (%) [3]: 61% and 63%
- Population Hoechst High Intensity Objects (%) [3]: 0%
- Population Membrane Permeable-Phenotype (%) [3]: 9% and 8%
- Population Mitochondria Different-Phenotype (%) [3]: 2% and 1%
- Population Mitotic Cells (%) [3]: 61% and 57%
- Population Normal (%) [3]: 100%
- Population Pyknosed Nuclei (%) [3]: 29% and 21%
- Population Tubulin-Different-Phenotype (%) [3]: 25% and 13%
- Total Cell Count [3]: 143 and 193
- Population Apoptotic (%) [4]: 75% and 65%
- Population Fragmented Nuclei (%) [4]: 18% and 15%
- Population Healthy Nuclei (%) [4]: 65% and 68%
- Population Hoechst High Intensity Objects (%) [4]: 0%
- Population Membrane Permeable-Phenotype (%) [4]: 5% and 3%
- Population Mitochondria Different-Phenotype (%) [4]: 8% and 7%
- Population Mitotic Cells (%) [4]: 25% and 34%
- Population Normal (%) [4]: 99% and 100%
- Population Pyknosed Nuclei (%) [4]: 16%
- Population Tubulin-Different-Phenotype (%) [4]: 33% and 30%
- Total Cell Count [4]: 151 and 200
- Population Apoptotic (%) [5]: 55% and 59%
- Population Fragmented Nuclei (%) [5]: 14% and 20%
- Population Healthy Nuclei (%) [5]: 57% and 59%
- Population Hoechst High Intensity Objects (%) [5]: 0%
- Population Membrane Permeable-Phenotype (%) [5]: 15% and 8%
- Population Mitochondria Different-Phenotype (%) [5]: 1% and 0%
- Population Mitotic Cells (%) [5]: 44% and 40%
- Population Normal (%) [5]: 100% and 99%
- Population Pyknosed Nuclei (%) [5]: 28% and 19%
- Total Cell Count [5]: 150 and 228
- Population Apoptotic (%) [6]: 61% and 80%
- Population Fragmented Nuclei (%) [6]: 14% and 13%
- Population Healthy Nuclei (%) [6]: 60% and 61%
- Population Hoechst High Intensity Objects (%) [6]: 0%
- Population Membrane Permeable-Phenotype (%) [6]: 11% and 4%
- Population Mitochondria Different-Phenotype (%) [6]: 6% and 5%
- Population Mitotic Cells (%) [6]: 38% and 20%
- Population Normal (%) [6]: 99%
- Population Pyknosed Nuclei (%) [6]: 24% and 25%
- Population Tubulin-Different-Phenotype (%) [6]: 45% and 33%
- Total Cell Count [6]: 149 and 198
